Reference: article PMC6001651 (International Journal of Biological Sciences, 2018)
Where no end group is shown, it is not given here.

Experiments:
[1] = Circular dichroism; format: physicochemical; settings: 100 µM peptide, 20 °C
Outline: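 Test compound at 100 µM was dissolved in 10 mM ammonium acetate or in 50% TFE (v/v in 10 mM ammonium acetate) and read in a 1-mm cuvette. Spectra covered 190–260 nm at 20 °C, with three accumulations, 200 nm/min scan speed, 1 nm bandwidth and 0.5 nm data pitch. % α-helix was estimated by K2D on DichroWeb.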

[2] = Stability in serum; format: in vitro ADME; settings: 10% FBS in RPMI-1640, 37 °C
Outline: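 Test compound at 50 μM was incubated in RPMI-1640 with 10% FBS at 37 °C for 24 h. Every 4 h, an aliquot was mixed with two volumes of 96% ethanol, held at 4 °C for 15 min and spun at 18,000× g for 2 min. Supernatants were analysed by RP-HPLC and MALDI-TOF. % remaining was the peak area relative to a serum-free stock; three independent experiments, mean ± s.d.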

[3] = tested on: S. aureus (NCTC 10788); assay: Antimicrobial assay; format: cell-based
Outline: (§1)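 Each organism was grown in Mueller-Hinton broth, and 10^5 CFU/mL were exposed to test compound at 1–512 μM in two-fold dilutions. Plates were incubated at 37 °C in humidified air for 16–24 h. For MBC, 20 µL from each well was plated on Mueller-Hinton agar. MBC was the lowest concentration giving no colonies.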

[4] = tested on: E. coli (NCTC 10418); assay: Antimicrobial assay; format: cell-based
Outline: as §1

[5] = tested on: C. albicans (NCTC 1467); assay: Antimicrobial assay; format: cell-based
Outline: as §1

[6] = tested on: methicillin-resistant S. aureus (MRSA; ATCC 12493); assay: Antimicrobial assay; format: cell-based
Outline: as §1

[7] = tested on: P. aeruginosa (ATCC 27853); assay: Antimicrobial assay; format: cell-based
Outline: as §1

[8] = tested on: E. faecalis (NCTC 12697); assay: Antimicrobial assay; format: cell-based
Outline: as §1

[9] = tested on: all the microorganisms that we examined; assay: Antimicrobial assays, summary over all microorganisms examined; format: cell-based
Outline: as §1

[10] = tested on: S. aureus biofilm; format: cell-based
[11] = tested on: P. aeruginosa biofilm; format: cell-based
[12] = tested on: biofilm formation by S. aureus and P. aeruginosa; format: cell-based
[13] = tested on: non-small cell lung cancer H157; assay: MTT anti-cancer assay; format: cell-based, human; settings: H157, 24 h
Outline: (§2)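 Cells were seeded at 5000/well, grown 24 h at 37 °C in 5% CO2, then serum-starved for 6 h. Test compound at ten-fold concentrations from 10^-4 to 10^-9 M in serum-free medium was added for 24 h. MTT (5 mg/ml solution) was added for 4–6 h, formazan was dissolved in DMSO and OD was read at 550 nm. IC50 came from normalised curves; three independent experiments, mean ± s.d.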

[14] = tested on: melanocyte MDA-MB-435S; assay: MTT anti-cancer assay; format: cell-based, human; settings: MBD-MB-435S, 24 h
Outline: as §2

[15] = tested on: human prostate carcinoma PC-3; assay: MTT anti-cancer assay; format: cell-based; settings: PC-3, 24 h
Outline: as §2

[16] = tested on: human glioblastoma astrocytoma U251MG; assay: MTT anti-cancer assay; format: cell-based; settings: U251-MG, 24 h
Outline: as §2

[17] = tested on: human breast cancer MCF-7; assay: MTT anti-cancer assay; format: cell-based; settings: MCF-7, 24 h
Outline: as §2

[18] = tested on: normal human microvessel endothelial cells HMEC-1; assay: MTT assay on normal cells; format: cell-based
Outline: as §2

[19] = tested on: five diverse human cancer cell lines; assay: MTT anti-cancer assay, summary over five cancer cell lines; format: cell-based; settings: read-out: IC50s over the cancer cell lines
Outline: as §2

[20] = Haemolysis assay; format: cell-based; settings: horse erythrocytes, 2% suspension
Outline: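 A 2% horse erythrocyte suspension in PBS was incubated with test compound at 1–512 μM for 2 h at 37 °C, with PBS and 1% Triton X-100 as controls. After centrifugation at 900× g for 5 min, supernatant absorbance was read at 550 nm. HC50 was calculated from normalised curves.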

In the case of RKKRRQRRRLNLKALLAVAKKIL-NH2 [tMP-C], the “% α-helix 10 mM NH4AC” value ([1]; 10 mM NH4AC buffer) is reported as 9%, the “% α-helix 50% TFE (v/v)” value ([1]; 50% TFE in 10 mM NH4AC) is reported as 28% and the “serum stability (in words)” value [2] is reported as “poor serum stability”. The MBC [3] was 4 µM, the MIC [3] was 4 µM and the MBC [4] was 2 µM. For the same substance, the MIC [4] was 2 µM, the MBC [5] was 2 µM and the MIC [5] was 2 µM. The MBC [6] was 8 µM, the MIC [6] was 4 µM and the MBC [7] was 4 µM. The MIC [7] was 4 µM, the MBC [8] was 16 µM and the MIC [8] was 8 µM. The “MIC and MBC values” [9] was “at most 16 µM”, the MBIC ([10]; S. aureus biofilm formation) was 32 µM and the MBEC ([10]; S. aureus existing biofilm) was 256 µM. For the same substance, the MBIC ([11]; P. aeruginosa biofilm formation) was 8 µM, the MBEC ([11]; P. aeruginosa existing biofilm) was 128 µM and the “maximum MBIC” value [12] was 32 µM. The IC50 [13] was 2790 nM, the IC50 [14] was 3.86 µM and the IC50 [15] was 3.86 µM. For the same substance, the IC50 [16] was 3.36 µM, the IC50 [17] was 3.7 µM and the inhibitory effect ([18]; HMEC-1, concentration of 10 µM) was 60%. For the same substance, the IC50 ([18]; HMEC-1 normal cells, 24 h, MTT) was 9.18 µM, the IC50 [19] was < 4 µM and the HC50 at 2 h [20] was 77.9 µM.
